Measurements from different studies.
Protocols differ between the studies behind these lines.
Target: Serine/threonine-protein kinase ULK2 (ULK2, Homo sapiens, UniProt Q8IYT8)
Sequence (Q8IYT8 1-1036, as in one of the studies): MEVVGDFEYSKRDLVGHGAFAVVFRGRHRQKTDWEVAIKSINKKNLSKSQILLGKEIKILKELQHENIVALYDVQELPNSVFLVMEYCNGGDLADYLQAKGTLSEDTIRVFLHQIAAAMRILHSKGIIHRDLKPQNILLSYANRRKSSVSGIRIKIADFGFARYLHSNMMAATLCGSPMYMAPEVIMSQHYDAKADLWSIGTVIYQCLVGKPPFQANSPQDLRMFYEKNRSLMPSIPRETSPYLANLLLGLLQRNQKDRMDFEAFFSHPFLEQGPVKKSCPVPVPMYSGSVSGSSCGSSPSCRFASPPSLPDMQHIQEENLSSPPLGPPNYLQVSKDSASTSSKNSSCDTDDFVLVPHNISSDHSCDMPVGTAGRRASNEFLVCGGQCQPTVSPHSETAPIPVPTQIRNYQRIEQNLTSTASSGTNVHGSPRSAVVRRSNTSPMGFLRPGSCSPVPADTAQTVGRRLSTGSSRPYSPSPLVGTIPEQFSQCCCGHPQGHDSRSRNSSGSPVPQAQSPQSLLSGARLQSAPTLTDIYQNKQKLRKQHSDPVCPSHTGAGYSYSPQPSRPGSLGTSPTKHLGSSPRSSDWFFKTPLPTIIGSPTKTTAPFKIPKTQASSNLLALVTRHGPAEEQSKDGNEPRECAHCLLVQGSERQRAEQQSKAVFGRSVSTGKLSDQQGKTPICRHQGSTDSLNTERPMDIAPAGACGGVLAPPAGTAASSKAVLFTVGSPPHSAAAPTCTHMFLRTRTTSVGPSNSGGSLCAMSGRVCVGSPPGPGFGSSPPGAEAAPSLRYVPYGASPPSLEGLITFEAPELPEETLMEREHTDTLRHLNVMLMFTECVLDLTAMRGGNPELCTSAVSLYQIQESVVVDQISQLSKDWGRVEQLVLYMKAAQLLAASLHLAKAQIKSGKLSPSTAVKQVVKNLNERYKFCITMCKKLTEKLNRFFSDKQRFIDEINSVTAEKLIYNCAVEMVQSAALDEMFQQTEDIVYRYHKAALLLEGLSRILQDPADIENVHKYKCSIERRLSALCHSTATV

`CS(=O)(=O)CCNCc1ccc(-c2ccc3ncnc(Nc4ccc(OCc5cccc(F)c5)c(Cl)c4)c3c2)o1` gave a remaining signal of 104% (cell-free assay; 0.5 µM).
`Cc1cnc(NC2CCOCC2)nc1-n1cnc(C(=O)NC(CN)c2cc(F)cc(Cl)c2)c1` (stereo not shown) gave a remaining activity of 110% (enzyme activity, inhibitor, radiometric; 1 µM).
With `O=C(CSc1nc2nccnc2c(=O)n1CCc1ccccc1)Nc1nccs1` the inhibition was 2% (enzyme activity, inhibitor; 10 µM).
`CCCCN(CCCC)C(=O)CN1C[C@@H](c2cc(OC)c3c(c2)OCO3)[C@H](C(=O)O)[C@H]1CC(C)(C)CCC` gave a remaining binding of 89.2% (cell-free assay, competition with immobilised ligand; 1 µM).
The remaining signal of `O=C1Nc2ccc(Cl)cc2C1=Cc1cc(Cl)c(O)c(Cl)c1` is reported as 101% (cell-free assay; 0.5 µM).
For `CCN1CCN(Cc2ccc(NC(=O)c3ccc(C)c(Oc4ccnc5[nH]ccc45)c3)cc2C(F)(F)F)CC1`, the inhibition was -16.6% (target engagement in cells, inhibitor, chemoproteomics; Huh-7; 1 µM).
The remaining activity of `COc1cc(Nc2cnc(C#N)c(O[C@H](C)CN(C)C)n2)ncc1-c1cnn(C)c1` is reported as 42% (enzyme activity, inhibitor, radiometric; 1 µM).
`CC(C)(O)[C@H]1CC[C@H](Nc2ccc3ncc(-c4cccc(C(F)(F)F)c4)n3n2)CC1` gave a remaining activity of 97.9% (enzyme activity, inhibitor; 1 µM).
The inhibition of `CCCS(=O)(=O)Nc1ccc(F)c(C(=O)c2c[nH]c3ncc(-c4ccc(Cl)cc4)cc23)c1F` is reported as less than 10% (enzyme activity, inhibitor; 1 µM).
The activity vs control of `FC(F)(F)Oc1cccc(-c2cnc3ccc(-c4ccncc4)nn23)c1` is reported as 95% (enzyme activity, inhibitor, radiometric; 5 µM).
With `C[C@@]1(Cc2ccc(C#N)cc2)C(=O)N(c2cc(Cl)cc(Cl)c2)c2ncc(C(=O)NC3(c4nc(C5CCC5)no4)CC3)n21` the remaining binding was 100% (cell-free assay, competition with immobilised ligand; 1 µM).
With `Cc1sc(C(=O)NC2COC2)cc1-n1cc(NC(=O)Nc2c(F)cccc2Cl)cn1` the remaining activity was 74.9% (enzyme activity, inhibitor; 10 µM).
With `CN1CCN(c2cnc3c(C4CCN(C(=O)c5ccc(OC(F)(F)F)cc5N)CC4)ncnc3c2)CC1` the remaining binding was 100% (cell-free assay, competition with immobilised ligand; 1 µM).
The remaining activity of `O=C(Nc1cnn(-c2csc(C(=O)NC3COC3)c2)c1)Nc1ccccc1Cl` is reported as 196% (enzyme activity, inhibitor; 5 µM).
The remaining binding of `N#Cc1ccc(Nc2ccc3[nH]c(=O)[nH]c3c2)c(Cl)c1` is reported as 99% (cell-free assay, competition with immobilised ligand; 1 µM).
`COc1cc(/C=C/C(=O)CC(=O)/C=C/c2ccc(O)c(OC)c2)ccc1O` has an activity vs control of 105% (enzyme activity, inhibitor; 1 µM).
`CCCOc1ccc([C@@H]2[C@@H](C(=O)O)[C@H](c3ccc4c(c3)OCO4)CN2CC(=O)Nc2c(CC)cccc2CC)cc1` has a remaining binding of 76% (cell-free assay, competition with immobilised ligand; 1 µM).
For `N#CCCc1ccc2c(c1)-c1[nH]c3ccc([N+](=O)[O-])cc3c1CC(=O)N2`, the remaining signal was 73.1% (cell-free assay; 0.5 µM).
`CC(=O)N1CCC(c2ccc(C(=O)NC3=NCCN3)cc2C(F)(F)F)CC1` gave a remaining binding of 82% (cell-free assay, competition with immobilised ligand; 1 µM).
With `CNC(=O)c1cc(Oc2ccc(NC(=O)Nc3ccc(Cl)c(C(F)(F)F)c3)cc2)ccn1` the remaining signal was 106% (cell-free assay; 0.5 µM).
The remaining binding of `CNC(=O)Nc1ccc2c(c1)[C@@]1(CC2)OC(=O)N(CC(=O)N(Cc2ccc(F)cc2)[C@@H](C)C(F)(F)F)C1=O` is reported as 100% (cell-free assay, competition with immobilised ligand; 1 µM).
The inhibition of `CN1CC(Oc2cnc(C#N)cc2-c2ccn3nc(NC(=O)C4CC4)cc3c2)C1` is reported as 8% (enzyme activity, inhibitor; 1 µM).
